{
  "source": "paper PMC3372611",
  "about": "(Biochemical Pharmacology, 2012)",
  "key": {"[1]": {"molecular_target": "T1, PMAT I89M mutant (Homo sapiens, UniProt Q7RTT9, I89M)", "T1 sequence (Q7RTT9 1-530 I89M)": "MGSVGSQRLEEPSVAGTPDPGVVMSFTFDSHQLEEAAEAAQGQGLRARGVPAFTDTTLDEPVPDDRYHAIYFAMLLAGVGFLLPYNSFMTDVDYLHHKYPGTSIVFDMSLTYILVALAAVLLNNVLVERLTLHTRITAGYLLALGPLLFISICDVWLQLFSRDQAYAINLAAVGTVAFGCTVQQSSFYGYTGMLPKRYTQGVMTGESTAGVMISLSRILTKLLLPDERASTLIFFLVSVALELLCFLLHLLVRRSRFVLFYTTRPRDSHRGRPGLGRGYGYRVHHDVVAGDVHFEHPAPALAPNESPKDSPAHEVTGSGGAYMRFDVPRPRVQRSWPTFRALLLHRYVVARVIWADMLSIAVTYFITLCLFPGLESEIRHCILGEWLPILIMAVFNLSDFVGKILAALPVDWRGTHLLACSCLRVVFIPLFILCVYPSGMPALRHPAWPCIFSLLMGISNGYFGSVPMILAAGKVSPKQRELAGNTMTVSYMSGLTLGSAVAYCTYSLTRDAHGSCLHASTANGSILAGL", "assay": "Inhibition of [3H]MPP+ uptake in I89M-transfected MDCK cells", "format": "cell-based", "how_it_was_run": "(§1)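 Stably transfected MDCK cells (YFP-tagged WT or I89M human PMAT) at confluence were exposed 1 min at 37°C in KRH buffer (pH 7.4) to [3H]MPP+ (1 μM) with or without test compound at various concentrations. Cells were washed in ice-cold KRH, counted by scintillation, and normalized to protein. IC50 came from fitting total uptake to a Hill-type equation with residual baseline. Wells in triplicate; three independent experiments on different passages; mean ± S.D.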"}, "[2]": {"molecular_target": "T2, WT PMAT (Homo sapiens, UniProt Q7RTT9)", "T2 sequence (Q7RTT9 1-530)": "T1 sequence (Q7RTT9 1-530 I89M) with M89I", "assay": "Inhibition of [3H]MPP+ uptake in WT PMAT-transfected MDCK cells", "format": "cell-based", "how_it_was_run": "as §1"}, "[3]": {"molecular_target": "T1, PMAT I89M mutant", "assay": "Concentration-dependent [3H]MPP+ uptake", "format": "cell-based", "settings": "MPP+ as substrate", "how_it_was_run": "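MDCK cells stably expressing YFP-tagged WT or I89M human PMAT (G418-selected, FACS-sorted) were grown 2–3 days to ~90–100% confluence. Cells were preincubated 15 min in KRH buffer (pH 7.4) at 37°C, then given various [3H]MPP+ concentrations for 1 min at 37°C. Uptake was read by scintillation and normalized to protein. Vector-cell uptake was subtracted, and Km and Vmax came from Michaelis-Menten nonlinear least-squares fits. Wells in triplicate; n=3 passages.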"}, "[4]": {"test_system": "ENT2", "settings": "ENT2 transporters; cited from earlier work"}, "[5]": {"molecular_target": "ENT1", "settings": "mammalian ENT1 proteins; cited from earlier work"}},
  "note": "Residue numbers refer to the chain shown, from its start. “And” between values parts separate entries of the source, which are not always exact repeats. Equal values may be shown once.",
  "data": [
    {"smiles": "COc1cc(C(=O)OCCCN2CCCN(CCCOC(=O)c3cc(OC)c(OC)c(OC)c3)CC2)cc(OC)c1OC", "note": "[Dilazep, dilazep]", "values": [
      {"measurement": "IC50", "setting": "[1]", "result": "6.6 ± 0.5", "unit": "µM"},
      {"measurement": "Increase in transporter sensitivity to inhibition, I89M vs WT PMAT", "setting": "[1]; inhibition of MPP+ uptake", "result": "2.5 fold and ~ 2.5 fold"},
      {"measurement": "IC50", "setting": "[2]", "result": "16.6 ± 2.1", "unit": "µM"}
    ]},
    {"smiles": "OCCN(CCO)c1nc(N2CCCCC2)c2nc(N(CCO)CCO)nc(N3CCCCC3)c2n1", "note": "[Dipyridamole, dipyridamole]", "values": [
      {"measurement": "IC50", "setting": "[1]", "result": "4.6 ± 1.8", "unit": "µM"},
      {"measurement": "Change in inhibition, I89M vs WT PMAT (in words)", "setting": "[1]; inhibition of MPP+ uptake", "result": "no significant changes"}
    ]},
    {"smiles": "C[n+]1ccc(-c2ccccc2)cc1", "note": "[MPP^+, 1-methyl-4-phenylpyridinium]", "values": [
      {"measurement": "Decrease in maximal transport velocity (Vmax), I89M vs WT PMAT", "setting": "[3]", "result": "2.7 fold and ~ 2.7 fold"},
      {"measurement": "Decrease in transport efficiency (Vmax/Km), I89M vs WT PMAT", "setting": "[3]", "result": 3.7, "unit": "fold"}
    ]},
    {"smiles": "O=[N+]([O-])c1ccc(CSc2ncnc3c2ncn3[C@@H]2O[C@H](CO)[C@@H](O)[C@H]2O)cc1", "note": "[NBMPR, nitrobenzylmercaptopurine riboside]", "values": [
      {"measurement": "Concentration at which the transporter becomes sensitive", "setting": "[4]", "result": "> 10", "unit": "µM"},
      {"measurement": "Kd", "setting": "[5]", "result": "0.001 to 0.01", "unit": "µM"},
      {"measurement": "Change in inhibition, I89M vs WT PMAT (in words)", "setting": "[1]; inhibition of MPP+ uptake", "result": "no significant changes"}
    ]}
  ]
}
